Key:
[1] = target: T1, Prostaglandin E2 receptor EP3 subtype (Homo sapiens, UniProt P43115); experiment: Antagonist activity at EP3 receptor (unknown origin)
T1 sequence (P43115 whole entry): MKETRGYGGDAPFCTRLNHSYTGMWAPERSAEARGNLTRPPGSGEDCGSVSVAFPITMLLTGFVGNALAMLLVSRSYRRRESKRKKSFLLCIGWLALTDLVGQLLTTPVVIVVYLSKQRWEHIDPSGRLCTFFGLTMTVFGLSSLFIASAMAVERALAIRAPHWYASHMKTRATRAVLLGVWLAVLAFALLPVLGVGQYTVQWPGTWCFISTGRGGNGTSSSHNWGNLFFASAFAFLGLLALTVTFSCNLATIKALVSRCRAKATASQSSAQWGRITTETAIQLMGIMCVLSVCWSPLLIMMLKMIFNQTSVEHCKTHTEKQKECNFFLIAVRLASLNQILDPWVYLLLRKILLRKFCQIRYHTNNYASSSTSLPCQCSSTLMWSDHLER

[2] = AUC (0 to t) in Sprague-Dawley rat at 1 mg/kg, iv; assay type: ADME, organism-based; design: dose 1 mg/kg, route iv; conditions: in vivo
[3] = Plasma protein binding in human at 1 uM incubated for 6 hrs by LC-MS/MS analysis; assay type: ADME, cell-free
[4] = Toxicity in BALB/c mouse allografted with CT26 cells assessed as body weight loss at 75 to 150 mg/kg, po qd administered for 11 days and measured every 2 to 3 days; assay type: organism-based; conditions: in vivo, 264 h, dose 75-150 mg/kg, time 11 day
How it was run: (§1)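 CT-26 tumors in BALB/c mice grown to 100–200 mm3, then animals randomized (n = 6/group). Dosing was oral, once daily for 11 days, in vehicle 0.5% carboxymethylcellulose sodium in PBS. Groups: vehicle, 75 or 150 mg/kg, or E7046 150 mg/kg. Tumor volume, TGI versus vehicle, body weight and day-11 tumor weight were recorded, with Dunnett's test versus vehicle.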

[5] = Plasma protein binding in mouse assessed as parent compound remaining at 1 uM incubated for 6 hrs by LC-MS/MS analysis; assay type: ADME, cell-free
[6] = target: T2, Prostaglandin E2 receptor EP2 subtype (Homo sapiens, UniProt P43116); experiment: Antagonist activity at EP2 receptor (unknown origin)
T2 sequence (P43116 whole entry): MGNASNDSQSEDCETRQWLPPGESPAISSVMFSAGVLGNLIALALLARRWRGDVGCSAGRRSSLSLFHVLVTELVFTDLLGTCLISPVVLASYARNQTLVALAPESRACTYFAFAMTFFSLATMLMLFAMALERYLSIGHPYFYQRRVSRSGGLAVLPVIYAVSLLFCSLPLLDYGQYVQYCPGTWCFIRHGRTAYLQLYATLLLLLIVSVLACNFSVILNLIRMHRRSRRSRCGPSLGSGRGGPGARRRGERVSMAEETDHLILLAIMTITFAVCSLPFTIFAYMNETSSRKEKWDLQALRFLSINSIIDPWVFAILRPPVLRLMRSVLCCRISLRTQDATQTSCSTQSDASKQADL

[7] = Cmax in Sprague-Dawley rat at 1 mg/kg, iv; assay type: ADME, organism-based; design: dose 1 mg/kg, route iv; conditions: in vivo
[8] = Plasma protein binding in human assessed as parent compound remaining at 1 uM incubated for 6 hrs by LC-MS/MS analysis; assay type: ADME, cell-free
[9] = Cmax in Sprague-Dawley rat at 10 mg/kg, po; assay type: ADME, organism-based; design: dose 10 mg/kg, route po; conditions: in vivo
[10] = Plasma protein binding in rat at 1 uM incubated for 6 hrs by LC-MS/MS analysis; assay type: ADME, cell-free
[11] = target: T3, Prostaglandin E2 receptor EP1 subtype (Homo sapiens, UniProt P34995); experiment: Displacement of [3H]-PGE2 from EP1 receptor membrane (unknown origin) measured after 2 hrs by Microscint-O scintillation counting analysis; assay type: cell membranes
T3 sequence (P34995 whole entry): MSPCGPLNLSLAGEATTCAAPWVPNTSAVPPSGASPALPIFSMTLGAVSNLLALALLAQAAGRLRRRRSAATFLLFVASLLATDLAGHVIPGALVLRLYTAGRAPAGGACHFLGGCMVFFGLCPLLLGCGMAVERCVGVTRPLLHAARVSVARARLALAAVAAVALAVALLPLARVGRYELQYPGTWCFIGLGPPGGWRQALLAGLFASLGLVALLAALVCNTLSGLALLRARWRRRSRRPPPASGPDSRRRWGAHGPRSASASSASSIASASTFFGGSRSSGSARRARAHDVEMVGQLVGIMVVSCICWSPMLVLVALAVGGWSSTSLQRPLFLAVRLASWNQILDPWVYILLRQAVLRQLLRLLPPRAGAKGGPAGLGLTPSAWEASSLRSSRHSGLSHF

[12] = AUC (0 to infinity) in Sprague-Dawley rat at 1 mg/kg, iv; assay type: ADME, organism-based; design: dose 1 mg/kg, route iv; conditions: in vivo
[13] = Microsomal stability in human liver microsomes assessed as half life at 1 uM measured for 60 mins by LC-MS/MS analysis; assay type: ADME, Microsome
[14] = target: T2, Prostaglandin E2 receptor EP2 subtype; experiment: Displacement of [3H]-PGE2 from EP2 receptor membrane (unknown origin) measured after 2 hrs by Microscint-O scintillation counting analysis; assay type: cell membranes
[15] = Half life in Sprague-Dawley rat at 1 mg/kg, iv; assay type: ADME, organism-based; conditions: in vivo
[16] = AUC (0 to t) in Sprague-Dawley rat at 10 mg/kg, po; assay type: ADME, organism-based; design: dose 10 mg/kg, route po; conditions: in vivo
[17] = target: Voltage-gated inwardly rectifying potassium channel KCNH2 (Homo sapiens, UniProt Q12809); experiment: Inhibition of hERG; assay type: toxicity
Voltage-gated inwardly rectifying potassium channel KCNH2, sequence (Q12809 whole entry): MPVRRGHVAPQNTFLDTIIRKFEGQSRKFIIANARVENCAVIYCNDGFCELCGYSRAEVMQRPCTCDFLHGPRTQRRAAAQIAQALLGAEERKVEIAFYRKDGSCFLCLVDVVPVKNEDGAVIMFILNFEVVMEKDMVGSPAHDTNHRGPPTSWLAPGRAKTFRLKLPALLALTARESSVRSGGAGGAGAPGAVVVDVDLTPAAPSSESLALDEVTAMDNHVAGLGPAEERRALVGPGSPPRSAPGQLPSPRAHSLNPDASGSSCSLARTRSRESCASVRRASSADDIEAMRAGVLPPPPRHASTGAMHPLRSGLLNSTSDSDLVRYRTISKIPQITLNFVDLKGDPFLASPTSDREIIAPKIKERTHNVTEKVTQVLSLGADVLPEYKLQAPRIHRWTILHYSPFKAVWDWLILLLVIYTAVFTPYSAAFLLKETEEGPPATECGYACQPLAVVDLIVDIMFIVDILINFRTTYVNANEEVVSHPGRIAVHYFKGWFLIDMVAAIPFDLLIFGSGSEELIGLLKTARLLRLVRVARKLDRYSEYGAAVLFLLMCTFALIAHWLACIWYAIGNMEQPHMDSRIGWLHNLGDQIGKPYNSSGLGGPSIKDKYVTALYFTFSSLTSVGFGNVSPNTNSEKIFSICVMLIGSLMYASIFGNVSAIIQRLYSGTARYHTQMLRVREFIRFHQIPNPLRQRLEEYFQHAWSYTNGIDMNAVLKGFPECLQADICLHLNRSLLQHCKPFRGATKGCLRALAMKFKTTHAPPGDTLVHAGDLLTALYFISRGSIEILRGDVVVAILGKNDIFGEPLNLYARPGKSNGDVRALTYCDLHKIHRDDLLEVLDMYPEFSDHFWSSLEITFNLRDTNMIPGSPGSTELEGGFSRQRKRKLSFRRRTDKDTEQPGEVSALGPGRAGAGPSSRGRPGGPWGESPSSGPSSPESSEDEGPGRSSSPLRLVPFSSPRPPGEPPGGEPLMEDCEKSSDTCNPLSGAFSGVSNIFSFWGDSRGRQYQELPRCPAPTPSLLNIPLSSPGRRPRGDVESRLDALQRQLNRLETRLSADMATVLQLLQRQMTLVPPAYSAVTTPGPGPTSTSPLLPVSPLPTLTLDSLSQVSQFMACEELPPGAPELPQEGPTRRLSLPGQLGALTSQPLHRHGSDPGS

[18] = Half life in Sprague-Dawley rat at 10 mg/kg, po; assay type: ADME, organism-based; conditions: in vivo
[19] = Volume of distribution at steady state in Sprague-Dawley rat at 1 mg/kg, iv; assay type: ADME, organism-based; conditions: in vivo, read-out: Vdss
[20] = target: T3, Prostaglandin E2 receptor EP1 subtype; experiment: Antagonist activity at EP1 receptor (unknown origin)
[21] = target: T1, Prostaglandin E2 receptor EP3 subtype; experiment: Displacement of [3H]-PGE2 from EP3 receptor membrane (unknown origin) measured after 2 hrs by Microscint-O scintillation counting analysis; assay type: cell membranes
[22] = Tmax at Sprague-Dawley rat at 10 mg/kg, po; assay type: ADME, organism-based; conditions: in vivo
[23] = Clearance in Sprague-Dawley rat at 1 mg/kg, iv; assay type: ADME, organism-based; conditions: in vivo
[24] = Microsomal stability in rat liver microsomes assessed as half life at 1 uM measured for 60 mins by LC-MS/MS analysis; assay type: ADME, Microsome
[25] = Plasma protein binding in rat assessed as parent compound remaining at 1 uM incubated for 6 hrs by LC-MS/MS analysis; assay type: ADME, cell-free
[26] = Plasma protein binding in mouse at 1 uM incubated for 6 hrs by LC-MS/MS analysis; assay type: ADME, cell-free
[27] = AUC (0 to infinity) in Sprague-Dawley rat at 10 mg/kg, po; assay type: ADME, organism-based; design: dose 10 mg/kg, route po; conditions: in vivo
[28] = Toxicity in BALB/c mouse allografted with CT26 cells assessed as reduction in body weight at 75 to 150 mg/kg, po administered daily for 21 days and measured every 2 to 3 days in presence of 300 mg/kg capecitabine; assay type: organism-based; conditions: in vivo, 504 h, dose 75-150 mg/kg, time 21 day
How it was run: (§2)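 CT-26 tumors in BALB/c mice (n = 6/group) dosed orally once daily from day 8 after implantation until day 21, in vehicle 0.5% carboxymethylcellulose sodium. Groups: vehicle, capecitabine 300 mg/kg alone, or capecitabine 300 mg/kg plus EP4 antagonist at 75 or 150 mg/kg. Tumor volume, TGI versus vehicle, body weight and tumor weight were recorded, with Dunnett's test.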

[29] = Oral bioavailability in Sprague-Dawley rat at 10 mg/kg; assay type: ADME, organism-based; conditions: in vivo
[30] = Microsomal stability in mouse liver microsomes assessed as half life at 1 uM measured for 60 mins by LC-MS/MS analysis; assay type: ADME, Microsome
[31] = target: Prostaglandin E2 receptor EP4 subtype (Homo sapiens, UniProt P35408); experiment: Antagonist activity at human EP4 receptor overexpressed in HEK293 cells assessed as inhibition of PGE2-induced cAMP formation preincubated for 15 mins followed by PGE addition and measured after 30 mins by Eu-cAMP tracer based assay; assay type: functional, cell-based
Prostaglandin E2 receptor EP4 subtype, sequence (P35408 whole entry): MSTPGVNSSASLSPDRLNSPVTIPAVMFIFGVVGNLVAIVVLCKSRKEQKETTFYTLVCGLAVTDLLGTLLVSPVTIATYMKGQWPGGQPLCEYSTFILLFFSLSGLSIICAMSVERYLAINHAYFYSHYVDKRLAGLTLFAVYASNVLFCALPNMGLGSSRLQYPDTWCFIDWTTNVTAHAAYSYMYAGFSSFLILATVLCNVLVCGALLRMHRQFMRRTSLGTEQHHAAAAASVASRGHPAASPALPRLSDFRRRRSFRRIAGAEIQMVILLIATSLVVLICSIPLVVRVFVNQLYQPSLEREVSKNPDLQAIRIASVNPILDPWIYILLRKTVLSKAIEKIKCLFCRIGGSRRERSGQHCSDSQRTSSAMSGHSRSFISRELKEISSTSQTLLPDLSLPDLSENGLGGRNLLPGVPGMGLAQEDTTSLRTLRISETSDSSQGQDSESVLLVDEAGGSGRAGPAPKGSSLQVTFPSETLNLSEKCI

CT26 [32] = experiment: Antitumor activity against mouse CT26 cells allografted in BALB/c mouse assessed as tumor growth inhibition at 300 mg/kg, po qd administered for 21 days starting from day 8 post tumor implantation measured once for every 2 or 3 days relative to control; assay type: functional; conditions: CT26, 504 h, time 21 day, read-out: TGI; how it was run: as §2
[33] = Toxicity in BALB/c mouse allografted with CT26 cells assessed as effect on body weight at 300 mg/kg, po administered daily for 21 days and measured every 2 to 3 days; assay type: organism-based; conditions: in vivo, 504 h, time 21 day; how it was run: as §2
CT26 [34] = experiment: Antitumor activity against mouse CT26 cells allografted in BALB/c mouse assessed as mean tumor volume at 300 mg/kg, po qd administered for 21 days starting from day 8 post tumor implantation measured once for every 2 or 3 days (reference value: 2036.95 +/- 333.12 mm3); assay type: functional; conditions: time 21 day; how it was run: as §2
CT26 [35] = experiment: Antitumor activity against mouse CT26 cells allografted in BALB/c mouse assessed as mean tumor volume at 150 mg/kg, po qd administered every day for 11 days measured for every 2 or 3 days (reference value: 2145.58 +/- 152.9 mm3); assay type: functional; conditions: time 11 day; how it was run: as §1
CT26 [36] = experiment: Antitumor activity against mouse CT26 cells allografted in BALB/c mouse assessed as tumor growth inhibition at 150 mg/kg, po qd administered every day for 11 days measured for every 2 or 3 days relative to control; assay type: functional; conditions: CT26, 264 h, time 11 day, read-out: TGI; how it was run: as §1

## COc1ccc(Br)cc1S(=O)(=O)NC(=O)/C=C/c1ccccc1Cc1ccc2ccccc2c1
[1]
  IC50: 0.033 µM

## C[C@H](NC(=O)c1c(Nc2cccc(C(F)(F)F)c2)c2ccccc2n1C)c1ccc(C(=O)O)cc1
[2]
  AUC(0-t): 3380 ng·h/mL
[3]
  PPB: 99.68%
[4]
  Activity: Non-Toxic
[5]
  residual activity: 70.47%
[6]
  IC50: > 10 µM
[7]
  Cmax: 4630 ng/mL
[8]
  residual activity: 83.02%
[9]
  Cmax: 8240 ng/mL
[10]
  PPB: 99.73%
[11]
  Ki: > 9.6 µM
[12]
  AUC(0-inf): 3420 ng·h/mL
[13]
  half-life at 1 µM: 0.404 h
[14]
  Ki: > 8.8 µM
[15]
  half-life: 1.4 h
[16]
  AUC(0-t): 25700 ng·h/mL
[17]
  IC50: > 40 µM
[18]
  half-life: 2.7 h
[19]
  Vd: 0.41 L/kg
[20]
  IC50: > 10 µM
[21]
  Ki: > 6.4 µM
[22]
  Tmax: 0.5 h
[23]
  clearance: 4.95 mL/min/kg
[24]
  half-life at 1 µM: 4.33 h
[1]
  IC50: > 10 µM
[25]
  residual activity: 88.79%
[26]
  PPB: 99.66%
[27]
  AUC(0-inf): 25700 ng·h/mL
[28]
  Activity: Non-Toxic
[29]
  bioavailability: 76.1%
[30]
  half-life at 1 µM: 1.64 h

## Cn1c(C(=O)NC2(c3ccc(C(=O)O)cc3)CC2)c(Nc2cccc(C(F)(F)F)c2)c2ccccc21
[11]
  Ki: > 9.6 µM
[14]
  Ki: > 8.8 µM
[21]
  Ki: > 6.4 µM

## C[C@H](NC(=O)c1c(Nc2cccc(C(F)(F)F)c2)c2ccccc2n1C)c1ccc(C(N)=O)cc1
[31]
  IC50: > 10 µM

## CCCCCOC(=O)Nc1nc(=O)n([C@@H]2O[C@H](C)[C@@H](O)[C@H]2O)cc1F [CAPECITABINE]
CT26 [32]
  inhibition in vivo at 300 mg/kg: 67.9%
[33]
  Activity: Non-Toxic
CT26 [34]
  Activity: 707.13 mm3

## C[C@H](NC(=O)c1c(C(F)F)nn(C)c1Oc1cccc(C(F)(F)F)c1)c1ccc(C(=O)O)cc1 [PALUPIPRANT]
CT26 [35]
  Activity: 1619.76 mm3
CT26 [36]
  inhibition in vivo at 150 mg/kg: 25.9%

Reference: ChEMBL document CHEMBL5316375, “Discovery of Novel, Selective Prostaglandin EP4 Receptor Antagonists with Efficacy in Cancer Models” (ACS Med Chem Lett, 2023)
